21 compounds from ChEMBL document CHEMBL3822447, “4-(1,2-diarylbut-1-en-1-yl)isobutyranilide derivatives as inhibitors of topoisomerase II” (2016) can be followed below.

Experiment [1] relates to HeLa. As to the kind of experiment: Cytotoxicity against human HeLa cells assessed as cell growth inhibition after 72 hrs by trypan blue assay. It is filed as functional. The essentials:
(§1)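 HeLa (F-12 HAM) and MCF-7 (DMEM) kept in medium with 10% heat-inactivated FCS plus antibiotics; 4-5×10^4 cells/well seeded, compounds added after 24 h at various concentrations, then 72 h more. Viable cells counted by trypan blue; GI50 is the concentration giving 50% fewer cells than control. Mean ± SD from at least three independent experiments.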

The test system of experiment [2] is A2780. Put plainly: Cytotoxicity against human A2780 cells assessed as cell growth inhibition after 72 hrs by MTS assay. The class given is functional. Conditions: A2780, 72 h. The method, boiled down:
(§2)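 Cells grown in RPMI1640 with 10% FBS and 2 mM glutamine at 37°C, 5% CO2; plated at 15 000 cells/mL, treated with compounds 72 h after plating, and survival read by MTS after a further 72 h; dose-response curves plotted.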
On the technique in general: Tetrazolium assays rely on reduction of a dye to a coloured formazan, in cell work by metabolically active cells.

Experiment [3] is described as follows: Cytotoxicity against human OVCAR5 cells assessed as cell growth inhibition after 72 hrs by MTS assay. Conditions: OVCAR-5, 72 h. The class given is functional. The method, boiled down:
as §2

The test system of experiment [4] is MCF7. Put plainly: Cytotoxicity against human MCF7 cells assessed as cell growth inhibition after 72 hrs by trypan blue assay. The class given is functional. Conditions: MCF7, 72 h. The essentials:
as §1

The target of experiment [5] is DNA topoisomerase 2-alpha (Homo sapiens) (UniProt P11388). Put plainly: Inhibition of human recombinant topoisomerase 2 alpha-mediated relaxation of supercoiled pBR322 plasmid DNA at 50 uM after 60 mins by electrophoretic analysis. The method, boiled down: (§3)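 Relaxation assay: 0.25 µg supercoiled pBR322 incubated with 1U human recombinant topoisomerase IIα and compound for 60 min at 37°C; m-AMSA reference at 10 µM. Stopped with SDS stop buffer plus 50 µg/mL proteinase K for 30 min at 37°C, run on 1% agarose, then stained with 1 µg/mL ethidium bromide in TAE.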

The subject of experiment [6] is HeLa. Put plainly: Induction of apoptosis in human HeLa cells assessed as dead cells at 50 uM after 28 hrs by annexin V/FITC/propidium iodide staining-based flow cytometry (reference value: 1%). The class given is functional. The method, boiled down:
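HeLa cells (2.0 x 10^5 per plate) seeded, grown 24 h in F-12 [HAM] with 10% heat-inactivated fetal calf serum, then exposed to test agent in complete medium for 28 h at 37 °C, 5% CO2. Cells were resuspended at 10^6 cells/mL in binding buffer and stained with annexin V-FITC plus propidium iodide for 15 min in the dark at room temperature. Read by flow cytometry.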

The target of experiment [7] is DNA topoisomerase 2-alpha (Homo sapiens) (UniProt P11388). Put plainly: Inhibition of human recombinant topoisomerase 2 alpha-mediated relaxation of supercoiled pBR322 plasmid DNA at 50 to 100 uM after 60 mins by electrophoretic analysis. The essentials: as §3
Experiment [8] concerns HeLa. As to the kind of experiment: Induction of mitochondrial membrane depolarization in human HeLa cells after 28 hrs by JC-1 staining-based flow cytometric analysis. It is filed as functional, cell-based. The essentials: (§4)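 HeLa cells (2.0 x 10^5) seeded, compound added after 24 h, then incubated 28 h. Cells loaded with JC-1 working solution for 30 min at 37°C, washed twice and read in assay buffer by flow cytometry. Loss of red aggregate fluorescence scored as depolarized (JC-1 monomer) cells.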
Background: Flow cytometry measures light scatter and fluorescence of single cells or particles in a stream.

Experiment [9] concerns HeLa. Put plainly: Induction of apoptosis in human HeLa cells assessed as viable cells at 50 uM after 28 hrs by annexin V/FITC/propidium iodide staining-based flow cytometry (reference value: 95.3%). The class given is functional. Conditions: read-out: Activity.
For experiment [10], the system named is HeLa. Put plainly: Induction of mitochondrial membrane depolarization in human HeLa cells at 10 uM after 28 hrs by JC-1 staining-based flow cytometric analysis (reference value: 4%). It is filed as functional. The method, boiled down:
as §4

The test system of experiment [11] is HeLa. Put plainly: Induction of apoptosis in human HeLa cells assessed as late apoptotic cells at 50 uM after 28 hrs by annexin V/FITC/propidium iodide staining-based flow cytometry (reference value: 1.2%). The class given is functional.
Experiment [12] concerns HeLa. As to the kind of experiment: Induction of mitochondrial membrane depolarization in human HeLa cells at 25 uM after 28 hrs by JC-1 staining-based flow cytometric analysis (reference value: 4%). The class given is functional. The essentials: as §4
The subject of experiment [13] is HeLa. Put plainly: Induction of apoptosis in human HeLa cells assessed as early apoptotic cells at 50 uM after 28 hrs by annexin V/FITC/propidium iodide staining-based flow cytometry (reference value: 2.6%). It is filed as functional.
The target in experiment [14] is DNA topoisomerase 2-alpha (Homo sapiens) (UniProt P11388). Put plainly: Poisoning activity at human recombinant topoisomerase 2 alpha using supercoiled pBR322 plasmid DNA as substrate assessed as stabilization of covalent DNA-enzyme complex at 50 uM after 60 mins by electrophoretic analysis. The essentials:
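Cleavage assay: 0.25 µg supercoiled pBR322 with 10 U human recombinant topoisomerase IIα and compound, 60 min at 37°C. Stopped with SDS buffer and 50 µg/mL proteinase K for 30 min at 37°C, then resolved on 1% agarose containing 0.5 µg/mL ethidium bromide in TBE, with UV imaging.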

Calls of active or inactive are those of the source. The rule behind the calls is not given here. A value given as a limit tells only on which side of the number the result lay.

Chain of DNA topoisomerase 2-alpha (Homo sapiens) (P11388 whole entry): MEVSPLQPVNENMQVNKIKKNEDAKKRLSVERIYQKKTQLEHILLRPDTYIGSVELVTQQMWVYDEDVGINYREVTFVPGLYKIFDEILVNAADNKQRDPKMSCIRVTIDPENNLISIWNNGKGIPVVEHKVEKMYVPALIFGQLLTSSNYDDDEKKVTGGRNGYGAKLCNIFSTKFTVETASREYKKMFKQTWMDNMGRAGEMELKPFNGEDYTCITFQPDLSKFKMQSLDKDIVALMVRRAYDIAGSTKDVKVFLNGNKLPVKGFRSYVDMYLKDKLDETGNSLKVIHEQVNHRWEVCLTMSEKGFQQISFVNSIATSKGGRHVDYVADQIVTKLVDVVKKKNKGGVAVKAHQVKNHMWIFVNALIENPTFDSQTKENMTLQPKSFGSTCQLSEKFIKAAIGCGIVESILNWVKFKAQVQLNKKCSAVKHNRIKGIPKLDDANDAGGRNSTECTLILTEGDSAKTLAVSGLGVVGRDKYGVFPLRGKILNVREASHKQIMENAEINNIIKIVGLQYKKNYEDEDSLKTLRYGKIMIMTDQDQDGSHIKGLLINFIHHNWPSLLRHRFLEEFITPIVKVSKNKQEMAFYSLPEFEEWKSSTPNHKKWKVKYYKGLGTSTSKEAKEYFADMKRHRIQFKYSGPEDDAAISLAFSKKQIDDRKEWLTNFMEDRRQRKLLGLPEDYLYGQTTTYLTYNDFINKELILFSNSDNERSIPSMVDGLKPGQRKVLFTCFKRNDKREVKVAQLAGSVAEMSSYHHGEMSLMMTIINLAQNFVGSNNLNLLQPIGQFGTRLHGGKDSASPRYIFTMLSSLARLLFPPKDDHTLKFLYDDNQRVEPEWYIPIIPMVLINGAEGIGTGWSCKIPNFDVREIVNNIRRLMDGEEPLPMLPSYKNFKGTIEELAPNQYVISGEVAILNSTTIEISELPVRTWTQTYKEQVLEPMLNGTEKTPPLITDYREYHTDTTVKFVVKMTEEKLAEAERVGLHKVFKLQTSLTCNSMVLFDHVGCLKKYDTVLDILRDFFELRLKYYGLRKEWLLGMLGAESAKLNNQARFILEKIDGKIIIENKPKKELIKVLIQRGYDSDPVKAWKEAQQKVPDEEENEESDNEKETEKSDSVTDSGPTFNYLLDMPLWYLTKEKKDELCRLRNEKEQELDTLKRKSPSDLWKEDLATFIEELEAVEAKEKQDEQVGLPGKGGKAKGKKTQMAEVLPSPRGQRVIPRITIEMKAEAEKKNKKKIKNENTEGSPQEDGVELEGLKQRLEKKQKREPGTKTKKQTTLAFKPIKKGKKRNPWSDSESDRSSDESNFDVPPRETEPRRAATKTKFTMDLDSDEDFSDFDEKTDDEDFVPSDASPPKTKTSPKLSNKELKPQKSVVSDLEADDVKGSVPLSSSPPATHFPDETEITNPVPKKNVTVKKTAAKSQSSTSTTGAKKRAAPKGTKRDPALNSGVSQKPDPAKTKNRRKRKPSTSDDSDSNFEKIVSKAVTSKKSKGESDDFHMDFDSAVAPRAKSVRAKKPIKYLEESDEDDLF

By GI50 is commonly meant the concentration that inhibits growth by half. `CC/C(=C(\c1ccc(O)cc1)c1ccc(NC(=O)C(C)C)cc1)c1ccccc1`: the GI50 was found to be 9.9 µM in [1], 34 µM in [2], 42 µM in experiment [3] and 14.7 µM in experiment [4].

`CC/C(=C(\c1ccccc1)c1ccc(NC(=O)C(C)C)cc1)c1ccc(OCc2ccccc2)cc1`: the GI50 in experiment [1] was 10.2 µM; in experiment [2] it was 8.8 µM; in experiment [3], greater than 50 µM; in experiment [4] it was greater than 30 µM.

As for `CC/C(=C(/c1ccc(NC(=O)C(C)C)cc1)c1ccc(OC)cc1)c1ccc(O)cc1`, the inhibition entry in experiment [5] is “Active”. The GI50 was 5.8 µM in experiment [1], 13.6 µM in experiment [2], 29.3 µM in [3] and 13.6 µM in [4].

As for `CC/C(=C(\c1ccc(O)cc1)c1ccc(NC(=O)C(C)C)cc1)c1ccc(Cl)cc1Cl`, the GI50 in experiment [1] came out at 8.7 µM; in [2], 15.7 µM; in [3], 28.8 µM; in experiment [4], 12.5 µM.

`CC/C(=C(\c1ccccc1)c1ccc(NC(=O)C(C)C)cc1)c1ccc(O)cc1`: the GI50 in [1] is 3.8 µM; in [2], 3.7 µM; in experiment [3], 8.7 µM; in experiment [4], 8.1 µM.

For the compound `CC/C(=C(\c1ccc(NC(=O)C(C)C)cc1)c1ccc(OC)cc1)c1ccc(O)cc1`, the GI50 turned out to be 3.7 µM in experiment [1], 5.7 µM in experiment [2], 23.6 µM in experiment [3] and 9 µM in [4].

In the case of `CC/C(=C(\c1ccc(NC(=O)C(C)C)cc1)c1ccc(OC)cc1)c1ccccc1`, the GI50 in experiment [1] is 10.1 µM; in [2], 17.4 µM; in [3], greater than 50 µM; in experiment [4] it was 27.9 µM.

In the case of `CC/C(=C(\c1ccccc1)c1ccc(OCCN(C)C)cc1)c1ccccc1` [TAMOXIFEN], the Activity in [6] is 2.7%; in experiment [8], “Dose-dependent effect”; in [10] it was 3.9%; in experiment [11], 28%; in [12], 26.2%; in experiment [13], 29.9%. In addition, in experiment [7], the inhibition result was “inactive”. For the same compound, the GI50 in experiment [1] amounted to 12 µM; in experiment [2] it was 30.3 µM; in experiment [3], 32 µM; in experiment [4], 6.5 µM. Also, the viability at 50 µM in experiment [9] is 39.4%.

`CC/C(=C(\c1ccccc1)c1ccc(NC(=O)C(C)C)cc1)c1ccccc1`: the GI50 in experiment [1] was greater than 30 µM; in [2], greater than 50 µM; in [3] it was greater than 50 µM; in experiment [4] it was greater than 30 µM.

With `CC/C(=C(/c1ccc(NC(=O)C(C)C)cc1)c1ccc(OC)cc1)c1ccc(OCc2ccccc2)cc1`, the GI50 is 4.2 µM in experiment [1], greater than 50 µM in [2], greater than 50 µM in [3] and 29 µM in experiment [4].

Take `CC/C(=C(/c1ccc(NC(=O)C(C)C)cc1)c1ccc(OC)cc1)c1ccccc1`: the 50% growth inhibitory concentration (GI50) in [1] was greater than 30 µM; in experiment [2] it was greater than 50 µM; in experiment [3] it was greater than 50 µM; in [4], greater than 30 µM.

With `CC/C(=C(\c1ccc(NC(=O)C(C)C)cc1)c1ccc(OC)cc1)c1ccc(Cl)cc1Cl`, the GI50 in [1] is 5.5 µM; in experiment [2], 8.2 µM; in experiment [3], greater than 50 µM; in [4], 13.2 µM.

Turning to `CC/C(=C(\c1ccc(NC(=O)C(C)C)cc1)c1ccc(OC)cc1)c1ccc(OCc2ccccc2)cc1`, the GI50 in experiment [1] was greater than 30 µM; in experiment [2] it was greater than 50 µM; in experiment [3], greater than 50 µM; in [4] it was greater than 30 µM.

As to `CC/C(=C(/c1ccccc1)c1ccc(NC(=O)C(C)C)cc1)c1ccccc1`, the concentration for 50% growth inhibition (GI50) in [1] was 28.1 µM; in experiment [2] it was 31.6 µM; in experiment [3] it was greater than 50 µM; in experiment [4] it was greater than 30 µM.

In the case of `CC/C(=C(/c1ccccc1)c1ccc(NC(=O)C(C)C)cc1)c1ccc(OCc2ccccc2)cc1`, the GI50 in experiment [1] was greater than 30 µM; in experiment [2], greater than 50 µM; in experiment [3] it was greater than 50 µM; in [4], greater than 30 µM.

On to `CC/C(=C(/c1ccccc1)c1ccc(NC(=O)C(C)C)cc1)c1ccc(Cl)cc1Cl`, for which the GI50 in [1] is 8.2 µM; in experiment [2], greater than 50 µM; in [3] it was greater than 50 µM; in experiment [4], 17.5 µM.

Consider `CC/C(=C(\c1ccccc1)c1ccc(NC(=O)C(C)C)cc1)c1ccc(Cl)cc1Cl`, for which the result in experiment [14] was Active. Also, the GI50 in experiment [1] was 3.3 µM; in experiment [2], 8.4 µM; in [3], greater than 50 µM; in experiment [4], 8.3 µM.

`CC/C(=C(/c1ccc(O)cc1)c1ccc(NC(=O)C(C)C)cc1)c1ccccc1`: the GI50 in experiment [1] is 9.9 µM; in experiment [2], 32.6 µM; in experiment [3] it was greater than 50 µM; in experiment [4] it was 16.4 µM.

On to `CC/C(=C(\c1ccccc1)c1ccc(N)cc1)c1ccccc1`, for which the GI50 is greater than 30 µM in [1], greater than 50 µM in experiment [2], greater than 50 µM in [3] and greater than 30 µM in experiment [4].

On to `CC/C(=C(/c1ccc(O)cc1)c1ccc(NC(=O)C(C)C)cc1)c1ccc(Cl)cc1Cl`, for which the GI50 in experiment [1] came to 20.3 µM; in [2], 28.1 µM; in [3], 32.3 µM; in [4], 26.6 µM.

Take `CC/C(=C(/c1ccccc1)c1ccc(NC(=O)C(C)C)cc1)c1ccc(O)cc1`: in experiment [5], the inhibition entry was “Active”. In addition, the GI50 in experiment [1] is 5.1 µM; in [2], 4.6 µM; in [3], 12.1 µM; in [4] it was 8.5 µM.
